Results on 17 molecules are retold here after article PMC11628833 (Acta Pharmaceutica Sinica. B, 2024).

One experiment addresses T1, human TLR7 (Homo sapiens, UniProt Q9NYK1).
T1 sequence (Q9NYK1 27-1049): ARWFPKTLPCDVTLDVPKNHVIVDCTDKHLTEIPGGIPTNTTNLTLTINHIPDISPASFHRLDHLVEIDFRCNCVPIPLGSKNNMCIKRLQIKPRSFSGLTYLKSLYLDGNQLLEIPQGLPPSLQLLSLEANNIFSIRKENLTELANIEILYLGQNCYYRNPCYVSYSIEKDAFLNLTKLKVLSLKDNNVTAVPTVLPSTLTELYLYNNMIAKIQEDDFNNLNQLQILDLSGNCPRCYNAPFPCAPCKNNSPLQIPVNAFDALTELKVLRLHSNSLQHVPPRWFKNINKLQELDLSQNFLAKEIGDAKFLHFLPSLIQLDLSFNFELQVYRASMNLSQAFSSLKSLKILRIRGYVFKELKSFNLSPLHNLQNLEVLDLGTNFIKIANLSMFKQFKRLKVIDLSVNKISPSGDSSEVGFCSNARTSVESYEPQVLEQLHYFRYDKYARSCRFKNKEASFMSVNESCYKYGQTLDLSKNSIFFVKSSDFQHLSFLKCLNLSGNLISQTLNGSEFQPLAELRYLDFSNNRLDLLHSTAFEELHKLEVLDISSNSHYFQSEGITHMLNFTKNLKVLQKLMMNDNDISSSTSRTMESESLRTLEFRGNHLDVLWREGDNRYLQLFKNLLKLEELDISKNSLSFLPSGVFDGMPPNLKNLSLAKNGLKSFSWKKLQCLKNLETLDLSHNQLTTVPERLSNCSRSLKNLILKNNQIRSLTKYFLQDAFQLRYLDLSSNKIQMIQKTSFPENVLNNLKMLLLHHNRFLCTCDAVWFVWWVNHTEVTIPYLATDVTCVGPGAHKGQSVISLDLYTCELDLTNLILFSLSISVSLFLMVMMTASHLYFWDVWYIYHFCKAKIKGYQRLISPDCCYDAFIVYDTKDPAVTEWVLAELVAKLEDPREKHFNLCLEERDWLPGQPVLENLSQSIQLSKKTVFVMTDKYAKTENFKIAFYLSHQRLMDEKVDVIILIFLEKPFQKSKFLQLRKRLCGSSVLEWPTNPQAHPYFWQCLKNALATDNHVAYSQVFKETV
The experiment is described as follows: SEAP reporter assay in HEK-Blue hTLR7 cells. The format is cell-based. In outline: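 HEK-Blue hTLR7 cells (stable human TLR7 with SEAP reporter) were plated at 5 × 10^5 cells/mL in DMEM with 10% heat-inactivated FBS. They were treated with R848 and varying test compound concentrations at 37 °C for 20–24 h. Medium was mixed with QUANTI-Blue, incubated at 37 °C for about 30 min, and read at 620 nm. R848-only = 100% activation; untreated = 0%.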
Background: A reporter such as luciferase makes a cellular process visible.

Another experiment has as its target T2, hTLR8 (Homo sapiens, UniProt Q9NR97).
T2 sequence (Q9NR97 27-1041): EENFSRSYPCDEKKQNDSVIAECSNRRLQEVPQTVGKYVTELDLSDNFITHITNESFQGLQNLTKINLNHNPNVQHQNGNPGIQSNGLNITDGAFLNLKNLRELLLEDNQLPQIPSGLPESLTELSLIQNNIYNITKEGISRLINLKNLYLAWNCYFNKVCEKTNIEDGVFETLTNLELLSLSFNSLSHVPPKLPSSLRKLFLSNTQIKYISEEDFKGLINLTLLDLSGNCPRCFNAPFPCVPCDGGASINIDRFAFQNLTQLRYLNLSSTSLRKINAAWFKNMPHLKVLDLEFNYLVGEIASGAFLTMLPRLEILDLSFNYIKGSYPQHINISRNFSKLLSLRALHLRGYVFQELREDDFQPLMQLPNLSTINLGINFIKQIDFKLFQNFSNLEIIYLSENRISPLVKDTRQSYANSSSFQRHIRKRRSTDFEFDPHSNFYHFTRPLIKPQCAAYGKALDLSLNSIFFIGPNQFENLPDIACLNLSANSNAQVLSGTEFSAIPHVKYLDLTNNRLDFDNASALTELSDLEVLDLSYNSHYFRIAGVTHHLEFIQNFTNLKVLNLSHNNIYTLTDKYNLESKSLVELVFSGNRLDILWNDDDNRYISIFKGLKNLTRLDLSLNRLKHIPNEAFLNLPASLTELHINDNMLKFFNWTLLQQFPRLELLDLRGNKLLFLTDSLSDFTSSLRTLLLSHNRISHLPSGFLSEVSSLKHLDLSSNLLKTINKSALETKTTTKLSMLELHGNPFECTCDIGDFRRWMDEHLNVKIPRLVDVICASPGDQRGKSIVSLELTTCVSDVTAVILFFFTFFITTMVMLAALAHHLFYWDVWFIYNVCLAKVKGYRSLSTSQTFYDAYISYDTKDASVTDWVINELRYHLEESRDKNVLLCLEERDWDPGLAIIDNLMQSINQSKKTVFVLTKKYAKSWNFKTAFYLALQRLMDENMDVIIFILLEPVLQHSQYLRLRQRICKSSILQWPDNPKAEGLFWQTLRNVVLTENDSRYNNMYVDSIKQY
As to the kind of experiment: SEAP reporter assay in HEK-Blue hTLR8 cells. The format is cell-based.

For experiment [1], the target named is T3, TLR7 extracellular domain (Macaca mulatta, UniProt B3Y653, N167Q/N389Q/N488Q/N799Q, form not given).
T3 sequence (B3Y653 27-839 N167Q/N389Q/N488Q/N799Q): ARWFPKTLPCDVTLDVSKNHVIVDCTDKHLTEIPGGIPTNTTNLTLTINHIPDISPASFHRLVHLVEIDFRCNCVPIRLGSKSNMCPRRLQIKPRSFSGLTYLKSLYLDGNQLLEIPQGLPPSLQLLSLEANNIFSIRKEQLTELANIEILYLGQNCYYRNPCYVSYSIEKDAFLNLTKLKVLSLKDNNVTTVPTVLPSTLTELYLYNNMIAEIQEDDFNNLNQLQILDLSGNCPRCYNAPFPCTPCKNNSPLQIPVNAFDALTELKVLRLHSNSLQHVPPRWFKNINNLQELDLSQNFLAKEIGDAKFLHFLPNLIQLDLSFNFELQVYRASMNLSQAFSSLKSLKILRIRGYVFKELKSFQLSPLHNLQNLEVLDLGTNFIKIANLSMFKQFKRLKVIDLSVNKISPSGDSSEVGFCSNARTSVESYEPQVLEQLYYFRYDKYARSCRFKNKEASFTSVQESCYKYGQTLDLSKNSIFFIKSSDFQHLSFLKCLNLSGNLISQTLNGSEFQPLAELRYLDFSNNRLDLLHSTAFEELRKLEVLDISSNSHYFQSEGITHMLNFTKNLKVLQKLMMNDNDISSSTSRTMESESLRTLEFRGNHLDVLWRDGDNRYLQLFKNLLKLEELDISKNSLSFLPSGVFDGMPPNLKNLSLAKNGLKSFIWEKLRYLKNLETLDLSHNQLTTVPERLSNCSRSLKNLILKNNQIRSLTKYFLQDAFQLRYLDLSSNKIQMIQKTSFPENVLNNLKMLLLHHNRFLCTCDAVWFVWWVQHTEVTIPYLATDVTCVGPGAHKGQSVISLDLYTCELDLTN
As to the kind of experiment: ITC titration to TLR7 recombinant protein. The format is binding, Monkey (Macaca mulatta). In short, it runs like this:
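Titrations used the same purified rhesus TLR7 ectodomain, at 298 K in citrate/NaOH pH 4.8, 150 mmol/L NaCl. Syringe held 1 mmol/L test compound or loxoribine; cell held TLR7, with or without the other ligand pre-added. Each run was one small injection followed by 18 injections at 180 s intervals. Kd and ΔH obtained by single-site binding model fitting.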
A general note: Isothermal titration calorimetry measures the heat released or taken up as one component is titrated into another.

The subject of experiment [2] is IL-8 mRNA (TLR7 downstream). As to the kind of experiment: RT-PCR analysis of IL-8 mRNA in R848 treated HEK-Blue TLR7 cells. The format is cell-based, human. As to conditions: 2 μg/mL R848 treated HEK-Blue TLR7 cells. In short, it runs like this:
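HEK-Blue TLR7 cells were seeded at 1 × 10^6 cells/well for 24 h, then switched to serum-free medium. They were treated ± R848 with various test compound concentrations for 16 h at 37 °C. IL-8 mRNA was quantified by RT-PCR using the ΔΔCt method, with GAPDH as reference and normalization to untreated cells.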

Another experiment relates to MRL/lpr mice. As to the kind of experiment: MRL/lpr mice SLE model. The format is in vivo, mouse. The note with it: female MRL/lpr mice, S14 50 mg/kg oral once daily; vs placebo. In outline:
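Mice were 14-week-old female MRL/lpr, randomized by body weight, n = 12/group, treated 4 weeks. Oral test compound in 10% w/v PEG-400/1,3-propanediol/water (55:20:25): 100 mg/kg twice daily, or a second compound at 50 mg/kg once daily. Controls: hydroxychloroquine 100 mg/kg daily in saline; saline placebo. Weekly: survival, body weight, skin lesions, and fundus-vein plasma for ANA/anti-dsDNA ELISA. Endpoint: spleen weight and H&E kidney histology.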

Where [3] appears, read: 1 mmol/L loxoribine into 50 μmol/L TLR7, absence of TH-407b.

Usually IC50 stands for the midpoint of a concentration-inhibition curve. Read a low IC50 as greater potency. In the case of `COc1ccccc1C(=O)N1CCN(c2ccc([N+](=O)[O-])c3ncccc23)CC1` [Compound S10], the figures for the IC50 at human TLR7 and against hTLR8 were 3060 ± 2720 nM and 60 ± 10 nM, respectively.

One may read the Kd as a measure of binding affinity in units of concentration. For `C=CCn1c(=O)n([C@@H]2O[C@H](CO)[C@@H](O)[C@H]2O)c2nc(N)[nH]c(=O)c21` [loxoribine], in experiment [1] (setting [3]), the Kd came out at 4400 nM and the ΔH was -5.828 kcal/mol. Also, in experiment [1] (loxoribine into TLR7 in the presence of pre-mixed 500 μmol/L TH-407b), the “heat change upon titration” value is recorded as “completely obliterated”.

On to `COc1cccc(C(=O)N2CCN(c3ccc([N+](=O)[O-])c4ncccc34)CC2)c1` [Compound S9], for which the IC50 on human TLR7 was determined as 1280 ± 1050 nM; at hTLR8, 80 ± 30 nM.

Consider `COc1ccc(C(=O)N2CCN(c3ccc(N)c4ncccc34)CC2)cc1` [Compound S21], for which, at hTLR8, it took 820 ± 40 nM to reach half-maximal inhibition (IC50).

Take `O=C(c1ccco1)N1CCN(c2ccc([N+](=O)[O-])c3ncccc23)CC1` [Compound S13]: the half-maximal inhibitory concentration (IC50) turned out to be 530 ± 110 nM on human TLR7 and 100 ± 10 nM at hTLR8.

Turning to `COc1ccc(C(=O)N2CCN(c3ccc([N+](=O)[O-])c4ncccc34)CC2)c(OC)c1` [Compound S11], the half-inhibitory concentration (IC50) against human TLR7 turned out to be 410 ± 330 nM; at hTLR8, 60 ± 30 nM.

For the molecule `O=C(c1ccc([N+](=O)[O-])cc1)N1CCN(c2ccc([N+](=O)[O-])c3ncccc23)CC1` [Compound S5], the IC50 stood at 640 ± 210 nM at human TLR7 and 150 ± 40 nM against hTLR8.

`O=C(c1ccc(Br)cc1)N1CCN(c2ccc([N+](=O)[O-])c3ncccc23)CC1` [Compound S8]: the IC50 at human TLR7 amounted to 970 ± 1230 nM; on hTLR8 it was 140 ± 170 nM.

For `COc1ccc(C(=O)N2CCN(c3ccc([N+](=O)[O-])c4cccnc34)CC2)cc1` [Compound S24], in experiment [2], the “IL-8 mRNA level” value is “inactive”.

`COc1ccc(C(=O)N2CCN(c3ccc([N+](=O)[O-])c4ncccc34)CC2)cc1` [Compound S4]: the IC50 on human TLR7 is 530 ± 90 nM; at hTLR8 it was 70 ± 10 nM.

For the molecule `O=[N+]([O-])c1ccc(-c2ccc(O)cc2)c2cccnc12` [Compound S15], the IC50 on human TLR7 and at hTLR8 was 20 ± 10 nM in each case.

Regarding `Cc1ccc(C(=O)N2CCN(c3ccc([N+](=O)[O-])c4ncccc34)CC2)cc1` [Compound S2], the 50% inhibitory concentration (IC50) against human TLR7 came out at 860 ± 390 nM; against hTLR8 it was 110 ± 40 nM.

As to `O=[N+]([O-])c1ccc(-c2ccc(CO)cc2)c2cccnc12` [Compound S16], the IC50 at human TLR7 was found to be 660 ± 130 nM; on hTLR8, 1300 ± 30 nM.

As for `O=C(c1ccc(F)cc1)N1CCN(c2ccc([N+](=O)[O-])c3ncccc23)CC1` [Compound S7], the figures for the IC50 on human TLR7 and against hTLR8 were 1150 ± 160 nM and 100 ± 50 nM, respectively.

For `O=C(c1ccncc1)N1CCN(c2ccc([N+](=O)[O-])c3ncccc23)CC1` [Compound S14], at human TLR7, inhibition was half-maximal at 3000 ± 370 nM (IC50). Moreover, in the experiment on MRL/lpr mice, the “ANA and anti-ds-DNA antibody levels” value is reported as “no significant alterations”; the glomerular diameter entry is recorded as “no significant alterations”; the skin lesion severity entry is given as “no significant alterations”; the spleen index entry is listed as “no significant alterations”. Further, the survival rate entry in the experiment with MRL/lpr mice is “notably lower than the placebo group”. This molecule registered an IC50 at hTLR8 of 60 ± 10 nM.

`O=C(c1cccs1)N1CCN(c2ccc([N+](=O)[O-])c3ncccc23)CC1` [Compound S12]: the IC50 at human TLR7 was 2120 ± 580 nM; against hTLR8 it was 60 ± 30 nM.

As to `O=C(c1ccccc1)N1CCN(c2ccc([N+](=O)[O-])c3ncccc23)CC1` [Compound S6], the IC50 against human TLR7 came to 1070 ± 420 nM; against hTLR8 it was 100 ± 70 nM.
